Bioassay records (PubChem BioAssay)
Statin myotox sup: suppression of simvastatin myotoxicity. AID 602340. C2C12 myotubes + simvastatin, ATP luminescence, 48 h; scaled: DMSO 0, geranylgeraniol control 100. rescue of ATP level, % at 7.49 µM. hit rate 0.78% among 330,000;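 active means mean ATP rescue above about 67%, or every replicate alone reaching that limit, limit read from the data, passing the limit was not always enough; inconclusive means no clear call, values can overlap the other calls; inactive means mean under the limit and some replicate under it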;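 further: myotubes were challenged with 10 µM simvastatin during compound exposure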
DENV2 CPE: protects cells from dengue virus 2 cytopathic effect. CPE inhibition, % at 9.99 µM. DENV2-infected cells, cytopathic effect rescue, plate reader. hit rate 1.7% among 350,000. AID 651640; in the data active means CPE inhibition above about 20%, passing the limit was not always enough; inconclusive means no clear call, values can overlap the other calls; tested in BHK-21 cells;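 further: 0% = median of neutral control wells and 100% = median of positive control wells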
XiGFP reactiv: X-chromosome reactivation activator | XiGFP mouse fibroblasts, % GFP-positive cells imaging, 3 d; cells co-treated with 5-aza-dC sensitizer; scaled so ellipticine positive control = 100% | activation, % at 7.58 µM | hit rate 0.055% among 360,000;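 active means mean normalized replicate activation at least 10% and every replicate at or above 10%; inconclusive means only one of the two criteria met; inactive means mean below 10% and not all replicates reach 10%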;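 further: 0% = median of on-plate neutral control wells and 100% = ellipticine 6 µM median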
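assay system = SV40-immortalized XiGFP fibroblast cells, line 68-5-11 | buffer or medium = DMEM plus 5-aza-dC sensitizer | doses = single-point pinned compound dosing | times = 3-day compound exposure, then 15 min fixation at room temperature | benchmarks = positive control ellipticine, 6 µM final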
Cneo AK release: Cryptococcus neoformans lysis via adenylate kinase release. C. neoformans lysis, adenylate kinase release luminescence, 4 h; normalised: neutral wells 0, clomiphene wells 100. lysis activity, % at 15 µM. hit rate 0.2% among 360,000;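 active means mean lysis activity across replicates of at least 80%, whatever share of replicates individually reach that level; inactive means mean lysis activity below 80%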
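Assay system: C. neoformans cells. Amount: yeast cell density of 5 × 10^6 cells/mL. Technique: AK luminescence. Buffer or medium: YPD. Times: static 4 h at 37 °C with compound, 1 h detection. Dosing: single-point compound dose. Read-out: lysis from increased AK signal.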
* = called active by the depositor; ! = a repeat was not active. Only some compounds are listed: those with a hit (about 2.1% of all), similar ones and a draw of the others.

Screening CCCN[C@@H]1C(=O)N2C(C(=O)OCCC)=C(C)CS[C@H]12 returned Statin myotox sup -2, DENV2 CPE 72*, XiGFP reactiv 0 and Cneo AK release 0.
`COc1ccc(S(=O)(=O)N(C)C[C@H]2Oc3ccc(NS(=O)(=O)c4ccc(F)cc4)cc3CC(=O)N([C@@H](C)CO)C[C@@H]2C)cc1` gave Statin myotox sup 1, DENV2 CPE 77* and XiGFP reactiv inconclusive.
Screening Cc1cccc(NC(=O)C2CCCN2C(=O)OCC(C)C)c1C (stereo unspecified) returned Statin myotox sup 91* and Cneo AK release -2.
`O=C(N[C@H]1CC[C@H](CCNC(=O)C2CCCCC2)O[C@@H]1CO)c1ccncc1` gave Statin myotox sup -9, DENV2 CPE 28*, XiGFP reactiv 0 and Cneo AK release -3.
`COc1cccc(-c2ccc([C@@H]3[C@@H](C#N)N(C(=O)Cc4ccccc4)[C@@H]3CO)cc2)c1` gave Statin myotox sup 21, DENV2 CPE 26*, XiGFP reactiv 0 and Cneo AK release -1.
CN(C)C(=O)[C@H]1[C@H](CO)[C@H]2Cn3c(cccc3=O)[C@H]2N1C(=O)C1CCCCC1 was read as Statin myotox sup -3, DENV2 CPE 8, XiGFP reactiv 0 and Cneo AK release 1.
CCCNC(=O)[C@H]1[C@H](CO)[C@H]2Cn3c(ccc(-c4cccnc4)c3=O)[C@H]2N1CCC was read as Statin myotox sup -7, DENV2 CPE 0, XiGFP reactiv 0 and Cneo AK release 3.
`Cc1c(NC(=O)C(C)OC(=O)COc2cccc3c2OC(C)(C)C3)c(=O)n(-c2ccccc2)n1C` (stereo unspecified) gave Statin myotox sup 114* and Cneo AK release 9.
CC(C)NC(=O)Nc1ccc2c(c1)C(=O)N([C@H](C)CO)C[C@@H](C)[C@H](CN(C)Cc1ccc(C(=O)O)cc1)OCCCC[C@H](C)O2 was read as DENV2 CPE 2, XiGFP reactiv 0 and Cneo AK release -3.
COc1ccc2c3c(n(C)c2c1)[C@@H](CO)N(C(=O)Nc1ccc(F)cc1)CC31CN(C(=O)c2cccnc2)C1 was read as DENV2 CPE -6 and XiGFP reactiv 0.
`C[C@H](NC(=O)[C@H]1N[C@H]2c3ccc(-c4cccnc4)c(=O)n3C[C@H]2[C@@H]1CO)c1ccccc1` gave Statin myotox sup 7, DENV2 CPE 117*, XiGFP reactiv 0 and Cneo AK release -1.
Screening CCCNC(=O)N1[C@@H]2CNC[C@H]1C2c1ccc(-c2cccc(C#N)c2)cc1 (stereo partly specified) returned DENV2 CPE 21*! and XiGFP reactiv 0.
Screening CC(=O)N1CC(=O)N2[C@@H](CO)[C@H](c3ccc(-c4ccc(C)cc4)cc3)[C@@H]2C1 returned DENV2 CPE 2 and XiGFP reactiv 0.
For Cc1ccc(NCc2nnc(SCC(=O)NNC(=O)Cc3ccccc3)n2C)cc1 the results were DENV2 CPE 3, XiGFP reactiv 21* and Cneo AK release -1.
Screening C[C@H](CO)N1C[C@H](C)[C@H](CN(C)C(=O)Nc2cccc3ccccc23)OCCCC[C@H](C)Oc2ccc(NS(=O)(=O)c3cn(C)cn3)cc2C1=O returned DENV2 CPE 103*, XiGFP reactiv -1 and Cneo AK release -13.
`CC(C)=CCN(C(=O)C#Cc1ccccc1)[C@H](CO)c1ccccc1` gave DENV2 CPE -3 and Cneo AK release -1.
For Cc1ccc(S(=O)(=O)CCC(=O)NCc2ccccc2Cl)cc1 the results were XiGFP reactiv 0.
For CCOc1cc(CNCc2cccs2)cc(Br)c1OC the results were Statin myotox sup 97* and Cneo AK release 3.
O=C(c1cccc(F)c1)N1CC[C@@H]2[C@H](CO)Nc3ccc(-c4ccc(F)cc4)cc3[C@@H]21 was read as Statin myotox sup -6, DENV2 CPE 15, XiGFP reactiv 0 and Cneo AK release 47.
Screening COc1ccc(-c2cc(-c3ccccc3)c(C#N)c(SCC(=O)O)n2)cc1 returned Statin myotox sup -2, DENV2 CPE -1, XiGFP reactiv 0 and Cneo AK release -5.
CN1CCN(C(=O)C[C@H]2CC[C@@H]3[C@H](COC[C@H](O)CN3Cc3cccc(F)c3)O2)CC1 was read as Statin myotox sup 5, DENV2 CPE -4, XiGFP reactiv 0 and Cneo AK release 0.
For COc1ccc(NC(=O)N[C@H]2CC[C@@H](CCn3cc(C4(O)CCCC4)nn3)O[C@@H]2CO)cc1 the results were Statin myotox sup -1, DENV2 CPE 93*, XiGFP reactiv 0 and Cneo AK release 0.
O=C(OCc1cn([C@H]2C[C@H](c3ccccc3)N(CC3CCCCC3)C[C@@H]2O)nn1)c1ccccc1 was read as Statin myotox sup -5, DENV2 CPE -4, XiGFP reactiv 0 and Cneo AK release 1.
Cn1nc(C(=O)N2CCN(c3ccccc3F)CC2)c2c1-c1ccccc1S(=O)(=O)C2 was read as Statin myotox sup 1, DENV2 CPE -3 and XiGFP reactiv 0.
`C[C@@H]1CN([C@H](C)CO)C(=O)c2cc(C#CCC3CCCC3)cnc2O[C@@H]1CN(C)C(=O)CN(C)C` gave Statin myotox sup 4, DENV2 CPE 5, XiGFP reactiv 0 and Cneo AK release 1.
Screening C/C=C/c1ccc([C@H]2[C@@H](CO)N(C(=O)NCCC)[C@@H]2CNC(=O)C2CCC2)cc1 returned Statin myotox sup -3, DENV2 CPE -11, XiGFP reactiv 0 and Cneo AK release 3.
Screening O=C(c1ccccc1)N1CC2(C1)[C@H](c1ccccc1)[C@H](CO)N2Cc1ccccn1 returned DENV2 CPE -2 and XiGFP reactiv 0.
`O=C(Nc1cc(F)ccc1F)N1C[C@@H]2[C@H](c3ccccc31)[C@H](CO)N2Cc1cccnc1` gave Statin myotox sup 34, DENV2 CPE 11, XiGFP reactiv 1 and Cneo AK release 38.
For C[C@@]12C(=O)Nc3ccc(Cl)cc3C(=O)N1[C@H]1c3cc(Cl)ccc3OC[C@@H]1[C@@H]2c1ccccc1 the results were Statin myotox sup -51, XiGFP reactiv 0 and Cneo AK release 0.
Screening COc1ccc(/C=C2\CN(Cc3ccccc3)C/C(=C\c3ccc(OC)c(O)c3)C2=O)cc1O returned Statin myotox sup 99*, DENV2 CPE -5, XiGFP reactiv 0 and Cneo AK release 0.
`CN1C(=O)c2ccc(N(C)C)cc2C1=O` gave Statin myotox sup 109* and Cneo AK release 0.
Screening COc1ccc(NC(=O)N(C)C[C@@H]2Oc3ccc(NC(=O)c4ccncc4)cc3CC(=O)N([C@H](C)CO)C[C@@H]2C)cc1 returned Statin myotox sup 6, DENV2 CPE 44*, XiGFP reactiv 0 and Cneo AK release -11.
C[C@@H]1CN([C@H](C)CO)C(=O)c2cccc(NC(=O)c3ccncc3)c2O[C@@H]1CN(C)C(=O)Nc1ccccc1 was read as Statin myotox sup 3, DENV2 CPE 54*, XiGFP reactiv 0 and Cneo AK release 2.
